Assay [1] deals with Staphylococcus aureus. Briefly: Antimicrobial activity against Staphylococcus aureus ATCC 29213 at 128 uM after 24 to 48 hrs by two-fold broth microdilution method. Format: functional, organism-based. The essentials:
(§1)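 Antibacterial microdilution in CAMH, inoculum 0.5 McFarland diluted in saline/CAMH, 35 °C for 18 h, with further reads at 24 and 48 h. Activity is scored at the maximum tested concentration, 128 µM. Triplicate.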

In assay [2] the test system is Escherichia coli. Briefly: Antimicrobial activity against Escherichia coli ATCC 25922 at 128 uM after 24 to 48 hrs by two-fold broth microdilution method. In kind it is functional, organism-based. The essentials:
as §1
In general terms: In broth dilution the organism is exposed to a series of concentrations in liquid medium.

For assay [3], the system named is Serratia marcescens. Briefly: Antimicrobial activity against Serratia marcescens ATCC 14576 at 128 uM after 24 to 48 hrs by two-fold broth microdilution method. In kind it is functional, organism-based. The essentials: as §1
Assay [4] has as its system Enterococcus faecalis. Briefly: Antimicrobial activity against Enterococcus faecalis ATCC 29212 at 128 uM after 24 to 48 hrs by two-fold broth microdilution method. Format: functional, organism-based. The essentials:
as §1

The subject of assay [5] is Candida albicans. Briefly: Antimicrobial activity against Candida albicans ATCC 537Y at 64 uM after 48 hrs by two-fold broth microdilution method. Format: functional, organism-based. In short, it runs like this:
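Single top concentration of the antifungal microdilution: RPMI 1640, inoculum 0.5 McFarland diluted in saline/RPMI, 35 °C for 48 h. Activity is judged at the highest tested level, 64 µM. Run in triplicate.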

For assay [6], the system named is Enterobacter cloacae. Briefly: Antimicrobial activity against Enterobacter cloacae ATCC 23355 at 128 uM after 24 to 48 hrs by two-fold broth microdilution method. In kind it is functional, organism-based. In short, it runs like this:
as §1

Assay [7] has as its system Klebsiella pneumoniae. Briefly: Antimicrobial activity against Klebsiella pneumoniae ATCC 700603 at 128 uM after 24 to 48 hrs by two-fold broth microdilution method. In kind it is functional, organism-based. The essentials:
as §1

Assay [8] has as its system Escherichia coli. In words: Antimicrobial activity against Escherichia coli ATCC 25922 after 24 to 48 hrs by two-fold broth microdilution method. Format: functional.
Assay [9] deals with Staphylococcus aureus. In words: Antimicrobial activity against Staphylococcus aureus ATCC 29213 after 24 to 48 hrs by two-fold broth microdilution method. Format: functional.
Assay [10] concerns Enterobacter cloacae. Briefly: Antimicrobial activity against Enterobacter cloacae ATCC 23355 after 24 to 48 hrs by two-fold broth microdilution method. In kind it is functional.
In assay [11] the test system is Enterococcus faecalis. In words: Antimicrobial activity against Enterococcus faecalis ATCC 29212 after 24 to 48 hrs by two-fold broth microdilution method. In kind it is functional.
Assay [12] deals with Serratia marcescens. Briefly: Antimicrobial activity against Serratia marcescens ATCC 14576 after 24 to 48 hrs by two-fold broth microdilution method. Format: functional.
Assay [13] relates to Klebsiella pneumoniae. Briefly: Antimicrobial activity against Klebsiella pneumoniae ATCC 700603 after 24 to 48 hrs by two-fold broth microdilution method. In kind it is functional. The essentials:
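Two-fold serial dilutions in cation-adjusted Mueller–Hinton broth per CLSI M100-S2. Stocks in DMSO/CAMH 1:10 v/v. Range 2.0–128 µM. Inoculum set to 0.5 McFarland, then diluted in saline and CAMH. Incubated at 35 °C for 18 h. MIC is the lowest concentration with no visible growth. Plates also read at 24 and 48 h as sterility control. Triplicate.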

Assay [14] deals with Staphylococcus aureus. Briefly: Antimicrobial activity against Staphylococcus aureus ATCC 29213 after 18 hrs by modified broth microdilution method. Format: functional. The essentials: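 PGI90, the concentration giving 90% growth inhibition, fitted with an exponential growth curve from at least seven concentrations of the MIC assay. Inhibition % = [(Ac − Ap)/Ac] × 100 from A620 of drug-free control versus drug-treated culture. Checked by a modified broth microdilution (Phase 2).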

The test system of assay [15] is Staphylococcus aureus. In words: Antimicrobial activity against multidrug-resistant Staphylococcus aureus VISA3 […] by two-fold broth microdilution method. In kind it is functional.
Assay [16] concerns Candida albicans. In words: Antimicrobial activity against Candida albicans ATCC 537Y after 48 hrs by two-fold broth microdilution method. Format: functional. In short, it runs like this:
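Two-fold serial dilutions in RPMI 1640 per CLSI M27-A2. Stocks in DMSO/RPMI 1:20 v/v. Test range 1.0–64 µM. Inoculum set to 0.5 McFarland, then diluted in saline and RPMI 1640. Plates held at 35 °C for 48 h. MIC is the lowest concentration giving prominent growth reduction. Run in triplicate.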

Structures are written as SMILES. In brackets after ≈: the same amount, converted by molar mass. Activity calls are given as the source filed them. The rule behind the calls is not given here.

As for `CC(=O)N1N=C(c2ccc(C(C)(C)C)cc2)OC1c1ccc([N+](=O)[O-])o1` (stereo not given), the outcome in [1], in [2], in assay [3], in [4], in [5] and in assay [6] was inactive. The outcome in assay [7] was inactive.
For `C[C@H]1COc2c(N3CCN(C)CC3)c(F)cc3c(=O)c(C(=O)O)cn1c23` [LEVOFLOXACIN], the MIC in assay [8], in [9], in assay [10], in assay [11], in assay [12] and in assay [13] was below 20 µM throughout.
As to `Nc1ccc(C(=O)N/N=C/c2ccc([N+](=O)[O-])o2)cc1`, the result in [3], in assay [5] and in assay [7] was inactive. Further, the MIC in [8] is 8 µM (≈ 2.19 µg/mL); in [9] it was 2 µM (≈ 0.548 µg/mL); in [10] it was 4 µM (≈ 1.1 µg/mL); in [11], 4 µM (≈ 1.1 µg/mL). In addition, the MIC90 in [8] came to 15.9 µM (≈ 4.36 µg/mL); in [9] it was 4.77 µM (≈ 1.31 µg/mL); in [10], 6.8 µM (≈ 1.86 µg/mL); in assay [11], 5.63 µM (≈ 1.54 µg/mL). In addition, the “log(1/MIC>90)” value in assay [14] stood at 5.32.
Turning to `O=C(N/N=C/c1ccc([N+](=O)[O-])o1)c1ccc(I)cc1`, the outcome in [2], in assay [3], in [4], in assay [5], in assay [6] and in [7] was inactive. Further, the MIC in assay [9] and in [15] was 2 µM (≈ 0.77 µg/mL) each time. The MIC90 in assay [9] was determined as 2.78 µM (≈ 1.07 µg/mL). Besides, in assay [14], the “log(1/MIC>90)” value is reported as 5.56.
On to `O=C(N/N=C/c1ccc([N+](=O)[O-])o1)c1ccc(Br)cc1`, for which the result in [2], in assay [3], in [4], in [5], in assay [6] and in assay [7] was inactive. The molecule also had an MIC in assay [9] of 2 µM (≈ 0.676 µg/mL). For the same molecule, the MIC90 in assay [9] came out at 4.5 µM (≈ 1.52 µg/mL). In assay [14], the “log(1/MIC>90)” value is reported as 5.35.
Take `CN(C)c1ccc(C(=O)N/N=C/c2ccc([N+](=O)[O-])o2)cc1`: the outcome in [3], in assay [4], in assay [5], in assay [6] and in assay [7] was inactive. The MIC in [8] came to 32 µM (≈ 9.67 µg/mL); in assay [9], 4 µM (≈ 1.21 µg/mL). Besides, the MIC90 was found to be 55 µM (≈ 16.6 µg/mL) in assay [8] and 7.7 µM (≈ 2.33 µg/mL) in [9]. For the same molecule, in assay [14], the “log(1/MIC>90)” value is reported as 5.11.
As for `O=C1CN(/N=C/c2ccc([N+](=O)[O-])o2)C(=O)N1` [NITROFURANTOIN], the result in [3] and in [7] was inactive. In addition, the MIC was 16 µM (≈ 3.81 µg/mL) in [9], 8 µM (≈ 1.91 µg/mL) in [10] and 16 µM (≈ 3.81 µg/mL) in assay [11].
With `NS(=O)(=O)c1ccc(C(=O)N/N=C/c2ccc([N+](=O)[O-])o2)cc1`, the result in assay [2], in assay [3], in [4], in [5], in assay [6] and in assay [7] was inactive. This molecule yielded an MIC in [9] of 4 µM (≈ 1.35 µg/mL). Moreover, the MIC90 in [9] was found to be 8.34 µM (≈ 2.82 µg/mL). In addition, the “log(1/MIC>90)” value in [14] was 5.08.
For `CCCc1ccc(C(=O)N/N=C/c2ccc([N+](=O)[O-])o2)cc1`, the MIC in assay [16] is 32 µM (≈ 9.64 µg/mL); in [8], 64 µM (≈ 19.3 µg/mL); in [9] it was 2 µM (≈ 0.603 µg/mL); in [11], 64 µM (≈ 19.3 µg/mL); in [15] it was 2 µM (≈ 0.603 µg/mL); in assay [12] it was 64 µM (≈ 19.3 µg/mL). Further, the minimum inhibitory concentration (MIC) in assay [13] was found to be 64 µM (≈ 19.3 µg/mL). Moreover, the MIC90 in assay [16] came to 42.1 µM (≈ 12.7 µg/mL); in [8], 69.8 µM (≈ 21 µg/mL); in assay [9], 2.56 µM (≈ 0.771 µg/mL); in assay [10] it was 69.8 µM (≈ 21 µg/mL); in assay [11] it was 73.2 µM (≈ 22.1 µg/mL); in assay [12], 66.3 µM (≈ 20 µg/mL). In assay [13], this molecule returned an MIC90 of 74.8 µM (≈ 22.5 µg/mL). For the same molecule, the “log(1/MIC>90)” value in assay [14] stood at 5.59.
Regarding `O=C(N[C@H](CO)[C@H](O)c1ccc([N+](=O)[O-])cc1)C(Cl)Cl` [CHLORAMPHENICOL], the MIC in assay [8] stood at 4 µM (≈ 1.29 µg/mL); in assay [9], 4 µM (≈ 1.29 µg/mL); in assay [10], 4 µM (≈ 1.29 µg/mL); in assay [11] it was 8 µM (≈ 2.59 µg/mL); in assay [12], 8 µM (≈ 2.59 µg/mL). Further, in [7], the outcome was inactive.
In the case of `CCCOc1ccc(C(=O)N/N=C/c2ccc([N+](=O)[O-])o2)cc1`, the minimum inhibitory concentration (MIC) in [16] amounted to 32 µM (≈ 10.2 µg/mL); in assay [8], 64 µM (≈ 20.3 µg/mL); in assay [9], 2 µM (≈ 0.635 µg/mL); in [11], 64 µM (≈ 20.3 µg/mL); in assay [15], 4 µM (≈ 1.27 µg/mL); in [12] it was 64 µM (≈ 20.3 µg/mL). In assay [13], this molecule gave an MIC of 64 µM (≈ 20.3 µg/mL). The MIC90 in assay [16] came to 40.8 µM (≈ 12.9 µg/mL); in assay [8] it was 65.8 µM (≈ 20.9 µg/mL); in assay [9] it was 2.47 µM (≈ 0.784 µg/mL); in [10] it was 69.8 µM (≈ 22.2 µg/mL); in [11] it was 73.5 µM (≈ 23.3 µg/mL); in assay [12], 66.7 µM (≈ 21.2 µg/mL). Moreover, the MIC90 in assay [13] amounted to 71.5 µM (≈ 22.7 µg/mL). Besides, the “log(1/MIC>90)” value in [14] stood at 5.61.
`CCCOc1ccc(C2=NN(C(C)=O)C(c3ccc([N+](=O)[O-])o3)O2)cc1` (stereo not given): the outcome in assay [1], in [2], in assay [3], in assay [4], in assay [5] and in assay [6] was inactive. The result in [7] was inactive.
With `O=C(N/N=C/c1ccc([N+](=O)[O-])o1)c1ccc(O)cc1` [NIFUROXAZIDE], the result in assay [3], in assay [5] and in assay [7] was inactive. For the same molecule, the MIC worked out at 32 µM (≈ 8.81 µg/mL) in assay [8]; 4 µM (≈ 1.1 µg/mL) in [9]; 32 µM (≈ 8.81 µg/mL) in assay [10]; 8 µM (≈ 2.2 µg/mL) in [11]; 8 µM (≈ 2.2 µg/mL) in assay [15]. Moreover, the MIC90 turned out to be 42 µM (≈ 11.6 µg/mL) in assay [8], 8.87 µM (≈ 2.44 µg/mL) in assay [9], 31.2 µM (≈ 8.59 µg/mL) in assay [10] and 10.6 µM (≈ 2.93 µg/mL) in [11]. Also, in [14], the “log(1/MIC>90)” value was determined as 5.05.
For `O=C(N/N=C/c1ccc([N+](=O)[O-])o1)c1ccc([N+](=O)[O-])cc1`, the result in assay [2], in [3], in [4], in [5], in assay [6] and in [7] was inactive. The results for the MIC in [9] and in assay [15] were 2 µM (≈ 0.608 µg/mL) and 4 µM (≈ 1.22 µg/mL), respectively. In addition, the MIC90 in assay [9] was determined as 3 µM (≈ 0.913 µg/mL). The “log(1/MIC>90)” value in [14] turned out to be 5.48.
On to `CC1(C)S[C@@H]2[C@H](NC(=O)[C@H](N)c3ccccc3)C(=O)N2[C@H]1C(=O)O` [AMPICILLIN], for which the outcome in [3] and in [7] was inactive. Also, the MIC was below 20 µM in [8], below 20 µM in assay [9], 8 µM (≈ 2.8 µg/mL) in assay [10] and below 20 µM in [11].

Broadly, the MIC is the least concentration at which growth counts as inhibited. A lower MIC goes with inhibition by little substance. What is called MIC90 is the lowest concentration that inhibits either 90% of growth or 90% of the strains tested, depending on the study. Low readings indicate greater potency, high ones weaker potency.

The values are drawn from ChEMBL document CHEMBL3259528, “Exploring 5-nitrofuran derivatives against nosocomial pathogens: synthesis, antimicrobial activity and chemometric analysis” (2014).
